Experiment [1] addresses T1, Human immunodeficiency virus type 1 integrase (Human immunodeficiency virus 1, UniProt Q7ZJM1). Briefly: Inhibition of HIV1 integrase 3'-processing activity expressed in Escherichia coli by PAGE. Summed up:
(§1)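 Recombinant IN expressed in E. coli and purified with 10% glycerol in all buffers. 10 μL reactions held 400 nM IN, 20 nM 5'-end [³²P]-labeled oligonucleotide substrate and inhibitor at various concentrations, with 10% DMSO controls. Buffer was 50 mM MOPS pH 7.2 with 7.5 mM MgCl₂ (final), 30 min at 37 °C. Stopped with EDTA/formamide loading dye.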

Experiment [2] addresses T1, Human immunodeficiency virus type 1 integrase. Put plainly: Inhibition of HIV1 integrase strand transfer activity expressed in Escherichia coli by PAGE. Summed up: as §1

Experimental findings from ChEMBL document CHEMBL1155254, “Diketoacid-genre HIV-1 integrase inhibitors containing enantiomeric arylamide functionality” (Bioorg Med Chem, 2009) are described below.

T1 sequence (Q7ZJM1 whole entry): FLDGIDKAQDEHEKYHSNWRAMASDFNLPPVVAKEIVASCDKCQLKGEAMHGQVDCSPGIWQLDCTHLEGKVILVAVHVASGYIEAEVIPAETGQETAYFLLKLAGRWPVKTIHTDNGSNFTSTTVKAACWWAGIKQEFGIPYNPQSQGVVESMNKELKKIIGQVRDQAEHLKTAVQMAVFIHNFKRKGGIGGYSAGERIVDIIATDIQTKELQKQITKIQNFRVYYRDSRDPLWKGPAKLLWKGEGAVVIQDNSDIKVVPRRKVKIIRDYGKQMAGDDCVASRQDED

`O=C1c2c(ccc(O)c2O)CN1C1Cc2ccccc2C1`: the IC50 in experiment [1] was greater than 333 µM; in experiment [2], 23 µM.
Take `O=C1c2c(ccc(O)c2O)CN1Cc1ccc2ccccc2c1`: the IC50 in experiment [1] came out at 24 µM; in experiment [2], 0.8 µM.
For `O=C1c2ccc(O)c(O)c2C(=O)N1[C@@H]1CCCc2ccccc21`, the IC50 in experiment [1] was greater than 333 µM; in experiment [2], 81 µM.
Take `C[C@@H](C1CCCc2ccccc21)N1Cc2ccc(O)c(O)c2C1=O` (stereo partly specified): the results for the IC50 in experiment [1] and in experiment [2] were greater than 333 µM and 9 µM, respectively.
For `C[C@@H](C1CCc2ccccc21)N1Cc2ccc(O)c(O)c2C1=O` (stereo partly specified) the same measures were greater than 333 µM and 6 µM.
As for `C[C@H](C1CCc2ccccc21)N1Cc2ccc(O)c(O)c2C1=O` (stereo partly specified), the IC50 in experiment [1] was greater than 333 µM; in experiment [2], 99 µM.
Take `C[C@H](c1ccc2ccccc2c1)N1Cc2ccc(O)c(O)c2C1=O`: the results for the IC50 in experiment [1] and in experiment [2] were greater than 111 µM and 24 µM, respectively.
In the same order, the values of `O=C1c2ccc(O)c(O)c2C(=O)N1[C@H]1CCCc2ccccc21` are 111 µM and 10 µM.
For `O=C1c2ccc(O)c(O)c2C(=O)N1[C@@H]1CCc2ccccc21`, the IC50 in experiment [1] worked out at 290 µM; in experiment [2], 12 µM.
On to `O=C1c2ccc(O)c(O)c2C(=O)N1[C@H]1CCc2ccccc21`, for which the IC50 in experiment [1] turned out to be 128 µM; in experiment [2], 1.8 µM.
For the compound `C[C@@H](c1ccc2ccccc2c1)N1Cc2ccc(O)c(O)c2C1=O`, the IC50 is greater than 111 µM in experiment [1] and 4.6 µM in experiment [2].
As for `C[C@H](c1cccc2ccccc12)N1Cc2ccc(O)c(O)c2C1=O`, the values for the IC50 in experiment [1] and in experiment [2] were greater than 111 µM and 48.3 µM, respectively.
With `O=C1c2ccc(O)c(O)c2C(=O)N1Cc1ccc2ccccc2c1`, the IC50 in experiment [1] was found to be 18 µM; in experiment [2], 0.96 µM.
For `C[C@@H](c1cccc2ccccc12)N1Cc2ccc(O)c(O)c2C1=O` the same measures were greater than 111 µM and 4 µM.
For `O=C1c2ccc(O)c(O)c2C(=O)N1C1Cc2ccccc2C1`, the IC50 in experiment [1] turned out to be 37 µM; in experiment [2] it was 4 µM.
In the case of `C[C@H](C1CCCc2ccccc21)N1Cc2ccc(O)c(O)c2C1=O` (stereo partly specified), the results for the IC50 in experiment [1] and in experiment [2] were greater than 333 µM and 121 µM, respectively.
On to `C[C@@H](c1ccccc1)N1Cc2ccc(O)c(O)c2C1=O`, for which the IC50 is greater than 333 µM in experiment [1] and 45 µM in experiment [2].
As to `O=C1c2ccc(O)c(O)c2C(=O)N1CCc1ccccc1`, the IC50 turned out to be 157 µM in experiment [1] and 6.8 µM in experiment [2].
`O=C1c2ccc(O)c(O)c2C(=O)N1Cc1ccccc1`: in experiment [2], the IC50 was found to be 0.39 µM.
For the compound `O=C1c2ccc(O)c(O)c2C(=O)N1Cc1cccc2ccccc12`, the IC50 amounted to 150 µM in experiment [1] and 0.72 µM in experiment [2].
For `C[C@H](c1ccccc1)N1Cc2ccc(O)c(O)c2C1=O` the same measures were greater than 333 µM and 100 µM.
